Our source for the Ki and Activity values is ChEMBL document CHEMBL1799969, “Development of endocannabinoid-based chemical probes for the study of cannabinoid receptors” (J Med Chem, 2011).

Experiment [1] concerns the target T1, Cannabinoid receptor 1 (Homo sapiens, UniProt P21554). Kind of experiment: Displacement of [3H]-CP55940 from human CB1 receptor expressed in HEK-293-EBNA cell membranes after 90 mins by scintillation counting. In general terms: Displacement assays read how much labelled ligand stays bound in the presence of the test substance.
Experiment [2] addresses Cannabinoid receptor 2 (Homo sapiens, UniProt P34972). Nature of the experiment: Displacement of [3H]-CP55940 from human CB2 receptor expressed in HEK-293-EBNA cell membranes after 90 mins by scintillation counting. Put shortly: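 Competitive radioligand binding with [3H]CP55940 on membranes of HEK-293-EBNA cells transfected with human CB1 or CB2 receptor. Ki derived from IC50 by the Cheng-Prusoff equation. Mean ± SEM of two to four independent experiments, each run in triplicate.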

Experiment [3] addresses T1, Cannabinoid receptor 1. Kind of experiment: Binding affinity to CB1 receptor. Put shortly:
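Radioligand competition binding on membranes of HEK-293-EBNA cells transfected with human CB1 receptor, displacing [3H]CP55940. Ki obtained from IC50 by the Cheng-Prusoff equation. Two to four independent experiments, each run in triplicate; mean ± SEM reported.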

For experiment [4], the target named is T1, Cannabinoid receptor 1. Kind of experiment: Binding affinity at CB1 receptor expressed in mouse HT22 cells at 1 uM incubated for 1 hr using antiCB1-antibody based fluorescence microscopy. The experiment is classed as cell-based. The note with it: HT-22. Put shortly: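 Transfected HT-22 cells were treated in sequence with the probe (1 μM, 1 h), streptavidin-Alexa 488, anti-CB1 antibody and an anti-rabbit Alexa 633 conjugate. Co-labelling was imaged by fluorescence microscopy in the red channel and as a merge.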

In experiment [5] the target is T1, Cannabinoid receptor 1. Kind of experiment: Binding affinity at CB1 receptor expressed in mouse HT22 cells at 1 uM incubated for 1 hr using strepavidin-Alexa Fluor 488 staining based by fluorescence microscopy. The class given is cell-based. The note with it: HT-22. In a few lines: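 HT-22 mouse hippocampal cells transiently transfected with CB1 were incubated with the biotinylated probe at 1 μM for 1 h. Excess probe was removed and bound probe detected with streptavidin-Alexa Fluor 488. Nuclei were stained with Hoechst 33258 and imaged by fluorescence microscopy. Nontransfected cells, or an excess of HU210, served as specificity controls.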

The source made the active and inactive calls. The rule behind the calls is not given here. Some results are limits rather than exact numbers.

T1 sequence (P21554 whole entry): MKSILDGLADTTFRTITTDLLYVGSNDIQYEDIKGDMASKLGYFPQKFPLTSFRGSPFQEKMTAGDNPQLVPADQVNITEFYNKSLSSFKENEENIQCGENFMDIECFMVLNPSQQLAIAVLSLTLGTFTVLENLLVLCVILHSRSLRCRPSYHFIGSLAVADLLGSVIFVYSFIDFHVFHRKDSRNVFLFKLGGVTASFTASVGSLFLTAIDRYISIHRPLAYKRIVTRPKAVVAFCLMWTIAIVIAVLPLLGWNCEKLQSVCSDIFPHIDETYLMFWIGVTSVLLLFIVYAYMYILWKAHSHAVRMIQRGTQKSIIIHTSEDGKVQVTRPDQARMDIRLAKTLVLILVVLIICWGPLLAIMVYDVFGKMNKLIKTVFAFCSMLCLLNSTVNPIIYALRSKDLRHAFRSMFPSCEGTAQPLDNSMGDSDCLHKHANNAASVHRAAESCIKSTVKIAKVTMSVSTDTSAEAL
Sequence of Cannabinoid receptor 2 (P34972 whole entry): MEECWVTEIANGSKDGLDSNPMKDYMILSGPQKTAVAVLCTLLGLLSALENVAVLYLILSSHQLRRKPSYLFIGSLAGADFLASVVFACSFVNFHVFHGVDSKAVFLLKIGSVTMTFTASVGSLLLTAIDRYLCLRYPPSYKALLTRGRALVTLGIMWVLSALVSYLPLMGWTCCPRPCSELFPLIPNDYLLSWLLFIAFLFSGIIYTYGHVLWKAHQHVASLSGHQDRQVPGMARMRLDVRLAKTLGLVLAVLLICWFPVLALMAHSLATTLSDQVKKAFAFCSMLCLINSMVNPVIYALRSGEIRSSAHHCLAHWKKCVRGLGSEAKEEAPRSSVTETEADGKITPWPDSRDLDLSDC

Consider `CCCCC/C=C\C/C=C\C/C=C\C/C=C\CCCC(=O)OC(CO)COC(=O)CCCCCNC(=O)CCCC[C@@H]1SC[C@@H]2NC(=O)N[C@@H]21` (stereo partly drawn), for which the inhibitory constant (Ki) (commonly a measure of affinity in units of concentration, obtained from inhibition or displacement) was more than 5000 nM in experiment [1] and 379 nM in experiment [2].

As to `C#CCCCC(=O)N[C@@H](Cc1ccc(C(=O)c2ccccc2)cc1)C(=O)OC[C@@H](C)NC(=O)CCC/C=C\C/C=C\C/C=C\C/C=C\CCCCC`, the Ki in experiment [1] is 2000 nM; in experiment [2], more than 2000 nM.

Consider `CCCCCCC(C)(C)c1cc(O)c2c(c1)OC(C)(C)[C@@H]1CC=C(CO)C[C@@H]21`, for which the Ki in experiment [3] came out at 0.06 nM.

Consider `O=C(CCCC[C@@H]1SC[C@@H]2NC(=O)N[C@@H]21)NCCCCCC(=O)OCCCC/C=C\C/C=C\C/C=C\C/C=C\CCCC(=O)NC1CC1`, for which the Ki in experiment [1] and in experiment [2] was more than 2000 nM throughout.

As to `C#CCCCC(=O)OCC(CO)OCCCC/C=C\C/C=C\C/C=C\C/C=C\CCCCC` (stereo not drawn), the figures for the Ki in experiment [1] and in experiment [2] were 84.7 nM and 84.9 nM, respectively.

On to `CCCCC/C=C\C/C=C\C/C=C\C/C=C\CCCCOC(CO)CO`, for which the inhibition constant (Ki) in experiment [1] is 25 nM; in experiment [2] it was more than 1000 nM.

Consider `CCCCC/C=C\C/C=C\C/C=C\C/C=C\CCCCOC(CO)COC(=O)CCCCCNC(=O)CCCC[C@@H]1SC[C@@H]2NC(=O)N[C@@H]21` (stereo partly drawn), for which the results for the Ki in experiment [1] and in experiment [2] were 221 nM and 450 nM, respectively. For the same compound, the outcome in experiment [4] and in experiment [5] was Active.

Compound `Cc1cc(-c2cc(C(=O)NC3C4(C)CCC(C4)C3(C)C)nn2Cc2ccc(CNCCCCCCN)cc2)ccc1Cl` (stereo not drawn) registered a Ki in experiment [2] of 260 nM.

Consider `C#CCCCC(=O)OC[C@@H](C)NC(=O)CCC/C=C\C/C=C\C/C=C\C/C=C\CCCCC`, for which the inhibition constant (Ki) was 2000 nM in experiment [1] and more than 2000 nM in experiment [2].

With `CCCCC/C=C\C/C=C\C/C=C\C/C=C\CCCC(=O)N[C@H](C)COC(=O)CCCCCNC(=O)CCCC[C@@H]1SC[C@@H]2NC(=O)N[C@@H]21`, the Ki in experiment [1] is 2000 nM; in experiment [2] it was more than 2000 nM.

On to `C[C@H](CO)NC(=O)CCC/C=C\C/C=C\C/C=C\C/C=C\CCCCOC(=O)CCCCCNC(=O)CCCC[C@@H]1SC[C@@H]2NC(=O)N[C@@H]21`, for which the values for the Ki in experiment [1] and in experiment [2] were 2000 nM and more than 2000 nM, respectively.

Consider `CCCCC/C=C\C/C=C\C/C=C\C/C=C\CCCC(=O)OC(CO)CO` [2-ARACHIDONOYLGLYCEROL], for which the Ki in experiment [2] was 1300 nM.
